OX1R antag-1 = human HCRTR1 antagonism; CHO/OX1R cells, Fluo-8 calcium fluorescence, orexin A; inhibition, % at 5 µM; 330,000 tested, 0.43% active;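 active = inhibition above its plate's threshold, mean inhibition of all tested compounds on the plate plus 3 SD, cut at about 37% in these data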
TAAR1 agonist = human TAAR1 agonism | 360,000 tested, 0.99% active | Q96RJ0 | activation, % at 3 µM | CHO RD-HGA16 TAAR1, Fluo-8 calcium fluorescence; vehicle wells 0%, saturating PEA agonist 100%;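 active = activation above the mean activation of all test compounds in the run plus 3 SD, cut at about 38% in these data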
Target sequence (Q96RJ0 whole entry, looked up): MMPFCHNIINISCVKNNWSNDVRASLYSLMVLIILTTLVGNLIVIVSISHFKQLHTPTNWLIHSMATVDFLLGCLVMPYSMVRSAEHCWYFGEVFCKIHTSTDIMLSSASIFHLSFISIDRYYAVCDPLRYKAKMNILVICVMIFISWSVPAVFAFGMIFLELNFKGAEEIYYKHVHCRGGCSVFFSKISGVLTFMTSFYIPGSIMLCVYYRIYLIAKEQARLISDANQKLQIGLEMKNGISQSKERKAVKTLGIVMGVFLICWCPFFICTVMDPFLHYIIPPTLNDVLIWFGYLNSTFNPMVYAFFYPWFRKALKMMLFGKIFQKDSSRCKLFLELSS
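Test system: RD-HGA16 (CHO) cells co-expressing Gα16 and hTAAR1; dosing: one-point dosing at 3 µM (nominal); timing: 17-24 h seeding, 75 min 37 °C dye, 30 min RT; signal: kinetic Fluo-8 calcium fluorescence; read-out basis: % activation relative to PEA EC100 response; controls: DMSO and PEA EC100; replicates: n 1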
TAAR1 antag = human TAAR1 antagonism; 360,000 tested, 1.5% active; inhibition, % at 3 µM; Q96RJ0; CHO RD-HGA16 TAAR1, Fluo-8 calcium fluorescence, antagonist;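 active = inhibition above a per-plate cutoff, the mean inhibition of test compounds on that plate plus 3 SD, cut at about 49% in these data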
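Test system – hTAAR1-expressing CHO RD-HGA16 cells, Gα16-coupled · Reagent – β-PEA at EC80 concentration, post-compound challenge · Compound dosing – 3 µM, single point · Timing – 140 s kinetic read after compound, 140 s after agonist · Detection – Fluo-8 intracellular calcium dye fluorescence, real-time kinetic reads · Control set – DMSO and EC80 PEA controls · Repeats – n of 1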
GPR7 antag = human neuropeptides B/W receptor 1 antagonism | P48145 | GPR7-expressing cells, fluorescence antagonist assay | inhibition, % at 4.4 µM | 290,000 tested, 1.1% active; in the data active = inhibition above about 16%, passing the limit was not always enough;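 also: cells stimulated with the agonist NPW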
Target sequence (P48145 whole entry, looked up): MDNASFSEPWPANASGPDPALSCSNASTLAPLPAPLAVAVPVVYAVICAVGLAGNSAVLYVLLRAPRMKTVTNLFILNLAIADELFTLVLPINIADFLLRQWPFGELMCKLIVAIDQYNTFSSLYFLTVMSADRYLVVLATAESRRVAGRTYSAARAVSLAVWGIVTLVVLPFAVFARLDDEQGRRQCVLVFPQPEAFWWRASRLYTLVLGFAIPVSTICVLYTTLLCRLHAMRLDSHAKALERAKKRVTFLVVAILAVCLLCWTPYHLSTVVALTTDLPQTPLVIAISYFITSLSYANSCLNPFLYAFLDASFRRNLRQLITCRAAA
CHO parental Ca = counter-screen for OX1R antagonists: effect in parental CHO cells. inhibition, % at 5.6 µM. AID 463079. 330,000 tested, 0.63% active. parental CHO-K1, ATP-induced calcium, Fluo-8 fluorescence;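 active = inhibition above that plate's mean sample inhibition plus 3 SD, cut at about 26% in these data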
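Test system: untransfected parental CHO cell line. Compound: one dose, 5.6 µM nominal. Detection: intracellular calcium via Fluo-8 no-wash fluorescent dye. Measure: % inhibition. Benchmarks: ATP-challenged DMSO wells low, unchallenged DMSO wells high.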
OX1R antag-2 = OX1R (human) antagonism; O43613; OX1R-expressing cells, FRET antagonist read-out; inhibition, % at 6.6 µM; 330,000 tested, 1.8% active; in the data active = inhibition mostly above about 38%, no sharp cut-off; inactive = mostly below about 40%
GPR7 antag conf = human GPR7 antagonism, confirmation assay; shares compounds with GPR7 antag; GPR7-expressing cells, calcium fluorescence antagonist mode; inhibition, % at 4.4 µM; 2,400 tested, 52% active; in the data active = inhibition above about 24%;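 also: stimulated with the GPR7 agonist NPW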
MCHR1 antag = counter-screen for GPR7 antagonists: antagonists of human MCHR1; shares compounds with GPR7 antag; MCHR1-expressing cells, fluorescence antagonist assay; inhibition, % at 4.4 µM; 2,400 tested, 62% active; AID 2148; in the data active = inhibition above about 22%
Of the large screens only hits and unclear results are named; the others gave an inactive call (follow-up assays come after a bar, where shown). Most compounds without a hit are left out; they make up all but 4.6% or so of the library.

O=C(N/N=C/c1ccc2c(c1)OCO2)c1cccc2ccccc12	none
CN(c1cccc(NC(=O)COc2ccccc2)c1)S(C)(=O)=O	none
CN(CC(O)Cn1c2ccccc2c2ccccc21)S(C)(=O)=O (centres undefined)	none
COc1ccc(C2Nc3ccccc3C(=O)N2Cc2ccco2)cc1COc1ccc(F)cc1 (centres undefined)	GPR7 antag 27 | GPR7 antag conf 29 | MCHR1 antag 25
COc1ccc(CNS(=O)(=O)c2ccc(S(=O)(=O)NC3CC3)cc2)cc1	GPR7 antag 27 | GPR7 antag conf inactive | MCHR1 antag inactive
Cc1ccc([N+](=O)[O-])cc1NC(=O)CN(C(=O)c1ccccc1Cl)C1CCCCC1	GPR7 antag 36 | GPR7 antag conf 39 | MCHR1 antag 41
O=C(COc1ccccc1[N+](=O)[O-])Nc1cccc(S(=O)(=O)NC2=NCCCCC2)c1	none (no result: GPR7 antag)
O=C(Nc1ccnn1C1CCN(Cc2ccc(CO)o2)CC1)c1ccccc1	GPR7 antag 29 | GPR7 antag conf inactive | MCHR1 antag inactive
CC(Sc1nnc2ccccn12)C(N)=O (centres undefined)	GPR7 antag 25 | GPR7 antag conf inactive | MCHR1 antag inactive
COc1ccc(CN(C)Cc2nc(Cc3cccc(F)c3)no2)c2cccnc12	GPR7 antag 30 | GPR7 antag conf inactive | MCHR1 antag 43
CN1CCN(C2=C(Cl)C(=O)c3ccccc3C2=O)CC1	none (no result: OX1R antag-1, GPR7 antag, CHO parental Ca, OX1R antag-2)
Cc1ccc(F)c(S(=O)(=O)NC(=O)C2(C)CCN2C(=O)c2ccc(C3CCCCC3)cc2)c1 (centres undefined)	none (no result: OX1R antag-1, GPR7 antag, CHO parental Ca, OX1R antag-2)
CNC[C@@H](CC1CCCCC1)NC[C@H](CC(C)C)NCCc1cccc(C(F)(F)F)c1	GPR7 antag 56 | GPR7 antag conf 73 | MCHR1 antag 88
CCOC(=O)CSC1=NC(=O)/C(=C/c2ccc(OC)cc2)S1	GPR7 antag 29 (no result: TAAR1 agonist, TAAR1 antag) | GPR7 antag conf 72 | MCHR1 antag 72
COc1ccc(-c2noc(COc3ccc4ccccc4c3Br)n2)cc1OC	GPR7 antag 21.0 | GPR7 antag conf inactive | MCHR1 antag inactive
Cc1cc(C)cc(NC(=O)CCc2ccc(C)o2)c1	GPR7 antag 29 | GPR7 antag conf inactive | MCHR1 antag inactive
CCCCOc1ccc(S(=O)(=O)N2CCN(c3ccc(N4CCN(CC)CC4)nn3)CC2)cc1	none (no result: GPR7 antag)
Cc1ccccc1OCCn1c(=O)sc2ccccc21	GPR7 antag 21 | GPR7 antag conf inactive | MCHR1 antag 37
COc1ccc(CN2C(=O)C(CC(=O)NCC3CCCCC3)CC(C(=O)N3CCOCC3)=C2C)cc1 (centres undefined)	none (no result: OX1R antag-1, GPR7 antag, CHO parental Ca, OX1R antag-2)
COC(=O)[C@]12C[C@H](CC(=O)N3CCOCC3)C(=O)N(Cc3ccc4c(c3)OCO4)C1=C[C@H](COCc1ccccc1)O[C@@H]2C	none (no result: OX1R antag-1, GPR7 antag, CHO parental Ca, OX1R antag-2)
Cc1ccc2c(c1)[C@@H]1CN(C)CC[C@@H]1N2S(=O)(=O)c1ccc(F)cc1	none
O=C(/C=C/Nc1ccccc1Br)c1ccccn1	GPR7 antag 30 | GPR7 antag conf inactive | MCHR1 antag inactive
O=C(O)CSc1nc2ccccc2s1	none
Cc1cccc(Nc2cc(=O)n(C)c(=O)n2C)c1	none (no result: OX1R antag-1, GPR7 antag, CHO parental Ca, OX1R antag-2)
Cc1cccc(N(CC(=O)N2CCCC2)S(=O)(=O)c2ccccc2)c1	GPR7 antag 23 | GPR7 antag conf inactive | MCHR1 antag inactive
O=C(NCc1ccccc1)C(c1ccco1)N(C(=O)c1ccccn1)c1ccccc1 (centres undefined)	none
C=CCC1(CC=C)CCCN1C(=O)c1cc(COc2cncc(Cl)c2)on1	GPR7 antag 38, CHO parental Ca 65 | GPR7 antag conf 28 | MCHR1 antag 52
COc1cc(CN2CCC(CO)(Cc3cccc(C(F)(F)F)c3)CC2)ccc1F	GPR7 antag 34.3 | GPR7 antag conf inactive | MCHR1 antag 44.2
S=C(NCCCc1cnc[nH]1)NCCCN(Cc1ccccc1)c1ccc(Br)cn1	none (no result: OX1R antag-1, GPR7 antag, CHO parental Ca, OX1R antag-2)
COC(=O)C1=C(C)N(Cc2ccccc2C(F)(F)F)C(=NCc2ccc3c(c2)OCO3)NC1c1ccccc1 (centres undefined)	none (no result: OX1R antag-1, GPR7 antag, CHO parental Ca, OX1R antag-2)
CC(C)NC(=O)c1cnc(N2CCN(c3ccccn3)CC2)c2ccccc12	none
CC1Cc2cc(S(=O)(=O)N3CCCC(C(=O)N4CCCCC4)C3)ccc2N1C(=O)C1CC1 (centres undefined)	GPR7 antag 28 | GPR7 antag conf inactive | MCHR1 antag 24
CC(C)Nc1nc(NCCN2CCNC2=O)c2sccc2n1	none (no result: OX1R antag-1, GPR7 antag, CHO parental Ca, OX1R antag-2)
Cc1ccc(Cl)cc1NC(=O)c1cc2ccccc2cc1O	OX1R antag-1 46.2, GPR7 antag 24.5, CHO parental Ca 57.5 | GPR7 antag conf 54.5 | MCHR1 antag 53.3
CCCCCCN1CCN(C2CN(Cc3cn(Cc4ccc(C(F)(F)F)cc4)nn3)S(=O)(=O)C2)CC1 (centres undefined)	none (no result: OX1R antag-1, GPR7 antag, CHO parental Ca, OX1R antag-2)
N#Cc1nc(COc2ccccc2)oc1NCCN1CCOCC1	none
CCc1ccc(C2CC(=O)N3CN(c4ccccc4)CSC3=C2C#N)cc1 (centres undefined)	none
N#CCCN1CCN(Cc2cc(-c3ccccc3)ccc2O)CC1	GPR7 antag 30.7 | GPR7 antag conf inactive | MCHR1 antag inactive
O=C(NCc1cccnc1)/C(=C/c1ccc(-c2cccc(C(F)(F)F)c2)o1)NC(=O)c1ccccc1	none
CC(=O)c1ccc(NC(=S)NC(C)c2ccc(Cl)cc2Cl)cc1 (centres undefined)	OX1R antag-1 72.5, TAAR1 agonist 41.5, GPR7 antag 43.6, CHO parental Ca 64.4 | GPR7 antag conf 60.8 | MCHR1 antag 73.2
O=C(Nc1nc2c(s1)CN(Cc1ccccc1)CC2)C1CCC1	none
C(=N\Nc1ccc2nncn2n1)/c1ccco1	none
CN(C)c1ccc(-c2ccnc3c2CC(C)(C(=O)Nc2cccc(Oc4ccccc4)c2)O3)cc1 (centres undefined)	none (no result: OX1R antag-1, GPR7 antag, CHO parental Ca, OX1R antag-2)
COc1ccc(CC(=O)N2CCN=C2SCc2cccc([N+](=O)[O-])c2)cc1	GPR7 antag 21 | GPR7 antag conf 41 | MCHR1 antag 58
NC(=O)c1c(N)[nH]c(C(=O)c2ccccc2)c1-c1ccc(Br)cc1	none (no result: OX1R antag-1, GPR7 antag, CHO parental Ca, OX1R antag-2)
COc1ccc(NC(=S)N(Cc2ccc(C)cc2)Cc2ccccn2)cc1	GPR7 antag 25.0 | GPR7 antag conf inactive | MCHR1 antag inactive
CC(C)C1N(C(=O)CN2CCCCC2)CCN1S(=O)(=O)c1ccccc1 (centres undefined)	GPR7 antag 27 | GPR7 antag conf inactive | MCHR1 antag inactive
CC(=O)c1ccc(N2CCN(C(=O)c3cccc(Oc4ccccc4)c3)CC2)cc1	GPR7 antag 23.1 | GPR7 antag conf 34.1 | MCHR1 antag 53.4
